hIAP act = increases human intestinal alkaline phosphatase activity; activation factor at 10 µM; 0.16% of 330,000 active; AID 2524; purified human IAP, CDP-Star luminescence, 30 min; hits give high values; 1 = vehicle-only enzyme, 0 = enzyme-free background; P09923;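 active = activation factor of the enzyme at least 2-fold when tested at 20 µM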
Target sequence (P09923 whole entry, looked up): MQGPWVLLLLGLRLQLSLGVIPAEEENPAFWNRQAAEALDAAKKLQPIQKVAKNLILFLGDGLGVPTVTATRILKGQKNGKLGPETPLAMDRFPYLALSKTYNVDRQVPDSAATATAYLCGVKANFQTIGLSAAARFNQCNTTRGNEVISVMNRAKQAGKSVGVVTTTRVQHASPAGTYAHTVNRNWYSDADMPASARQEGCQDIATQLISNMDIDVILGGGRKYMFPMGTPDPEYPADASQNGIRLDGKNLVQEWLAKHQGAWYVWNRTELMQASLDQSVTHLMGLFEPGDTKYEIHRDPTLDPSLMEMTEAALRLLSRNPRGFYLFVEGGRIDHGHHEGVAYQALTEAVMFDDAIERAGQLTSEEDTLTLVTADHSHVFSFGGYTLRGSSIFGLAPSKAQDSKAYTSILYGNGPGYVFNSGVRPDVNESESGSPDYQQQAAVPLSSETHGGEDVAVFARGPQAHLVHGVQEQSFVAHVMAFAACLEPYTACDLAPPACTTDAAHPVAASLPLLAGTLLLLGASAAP
mIAP activ = increases mouse intestinal alkaline phosphatase activity. 0.24% of 330,000 active. muIAP, CDP-Star luminescence, 30 min; hits give high values; 1 = vehicle-only enzyme signal, 0 = enzyme-free wells. activation factor at 10 µM. AID 2805;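 active = activation factor of at least 2 at 20 µM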
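Assay system: mouse IAP enzyme; reagent: chemiluminescent substrate CDP-Star; dosing: test compounds delivered from DMSO solution; schedule: 30 min at room temperature; measured by: luminescence from enzymatic CDP-Star hydrolysis; controls: DMSO-only wells and no-enzyme negative control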
hIAP block = blocks human intestinal alkaline phosphatase | 0.12% of 330,000 active | purified IAP, CDP-Star luminescence, 30 min | P09923 | AID 2544 | inhibition, % at 10 µM;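 active = inhibition reaching a set limit with compound at 10 µM in the primary screen, cut at about 35% in these data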;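 also: plate controls were DMSO wells with enzyme for no effect and no-enzyme buffer wells for full effect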
mIAP block = blocks mouse intestinal alkaline phosphatase; purified mouse IAP, CDP-Star luminescence, 30 min; inhibition, % at 10 µM; 0.2% of 330,000 active;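 active = inhibition of at least 40% at 10 µM in the primary screen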;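 also: plate controls were DMSO with enzyme for no effect and no enzyme wells for full effect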
bIAP inhibitor = blocks bovine intestinal alkaline phosphatase activity; AID 1019; 190,000 tested, under 10 active; inhibition, % at 20 µM; purified bovine IAP, CDP-star luminescence, 30 min;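 active = over 50% inhibition of intestinal alkaline phosphatase at 20 µM in the single-dose screen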
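System: Purified bovine intestinal alkaline phosphatase (IAP) enzyme | Input: IAP diluted 1/65,000,000 in the well | Also added: CDP-star chemiluminescent phosphatase substrate, 30 µM final | Dosing: 20 µM single dose | Times: Enzyme reaction for 30 min at room temperature | Detection: Luminescence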
bIAP act = increases bovine intestinal alkaline phosphatase activity; purified bovine IAP, CDP-star luminescence, 30 min; hits give high values; fold of DMSO-control signal, blank-subtracted; activation factor at 20 µM; 0.17% of 200,000 active;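 active = activation factor of 2 or more at 20 µM, a signal rise over negative controls twice the positive control's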
mIAP inh confirm = mouse IAP inhibition confirmation. purified mouse IAP, CDP-Star luminescence, 30 min. inhibition, % at 10 µM. shares compounds with mIAP block. AID 434971. 4.7% of 11,000 active;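 active = inhibition of at least 40% at 10 µM in either of the two replicates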;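 also: plate controls were DMSO wells with enzyme for no effect and buffer wells lacking enzyme for full effect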
* = called active by the depositor; · = no result shown. In the library only some 0.79% were active in any assay of this set; here they are far more common.

SMILES	hIAP act	mIAP activ	hIAP block	mIAP block	bIAP inhibitor	bIAP act	mIAP inh confirm
COC1=C/C(=C/c2c(N)n3c(nc2=O)sc2cc(S(C)(=O)=O)ccc23)C=CC1=O	0.707	0.737	29.3	26.3	·	·	·
COC(=O)c1ccc(NC(=O)Nc2cccc(F)c2)cc1	1.01	2.6*	-1.1	-160.2	11.2	0.9	-97.4
Cc1c(N2C(=O)/C(=C\c3ccccc3O)SC2=S)c(=O)n(-c2ccccc2)n1C	0.868	0.856	13.2	14.4	·	·	·
O=C(O)c1ccc(N2C(=O)/C(=C/C=C/c3ccccc3)SC2=S)cc1	0.977	0.917	2.3	8.3	10.5	0.9	·
CCN(CC)S(=O)(=O)c1cc(NC(=O)C(CC(C)C)NC(N)=O)ccc1C (stereo not drawn)	0.877	0.997	12.3	0.3	-12.7	1.1	·
N#Cc1c(SCC(=O)Nc2nccs2)sc2c(O)cc(=O)[nH]c12	0.947	0.525	5.3	47.5*	·	·	63.3*
CC1(C)CC(=O)c2cc(C(=O)NC3CCSC3=O)c(=O)n(-c3ccc(Cl)cc3)c2C1 (stereo not drawn)	0.978	0.965	2.2	3.4	-2.8	1	·
O=C(NCC1CC1(Cl)Cl)Nc1ccc(Cl)c(Cl)c1 (stereo not drawn)	1.06	2.93*	-5.6	-192.8	·	·	-152.6
CCCc1c(NC(=O)Nc2ccc(F)cc2)cnn1-c1ccc(Cl)cc1	1.43	3.78*	-43.1	-278.2	·	·	-141.8
Cc1ccc(NC(=S)NC(NC(=O)c2ccccc2C)C(Cl)(Cl)Cl)c(C)c1 (stereo not drawn)	1.16	3.12*	-15.5	-211.5	-4.9	1	-211.1
Cc1ccc(NC(=O)c2cc(C)nc3ccccc23)c(C)c1	1.01	1.01	-0.8	-1.5	·	·	·
COc1cc(NS(=O)(=O)c2ccc(NC(=S)NC(=O)/C=C/c3ccco3)cc2)ncn1	0.896	0.576	10.4	42.4*	-2.6	1	64.1*
CCOc1ccccc1CNC(=O)CCNS(=O)(=O)c1ccc2[nH]c(=O)oc2c1	0.818	0.386	18.2	61.4*	·	·	76.6*
O=C(N/N=C/c1ccccc1OC(=O)c1ccc2c(c1)OCO2)c1cccc(F)c1	1.4	0.908	-39.6	9.2	3.1	1	·
C[C@H](CO)N1C[C@H](C)[C@@H](CN(C)S(=O)(=O)c2ccccc2)Oc2ccc(NC(=O)Nc3ccccc3)cc2C1=O	0.957	3.16*	4.3	-215.6	·	·	-162.5
CCN(CC)S(=O)(=O)c1cc(NC(=O)COC(=O)CCC(=O)c2cccs2)ccc1C	0.88	0.956	12.0	4.4	3.5	1	·
COc1ccc(NC(=O)CSc2nnc(-c3ccco3)c(-c3ccco3)n2)cc1OC	0.989	0.816	1.1	18.4	·	·	·
CCOc1ccc(CCNC(=O)C2CCCN(c3nnc(-n4cccc4)s3)C2)cc1OCC (stereo not drawn)	1.06	1.03	-5.9	-2.6	2.4	1	·
C[C@H](CO)N1C[C@H](C)[C@@H](CN(C)S(=O)(=O)c2ccc(F)cc2)Oc2ccc(NC(=O)NC3CCCCC3)cc2C1=O	1.27	4.17*	-26.6	-316.7	·	·	-120.2
CCOC(=O)c1sc2cccc(F)c2c1N	0.889	1	11.1	-0.1	30.0	0.7	·
CN1C(=O)CSc2ccc(NC(=O)NCCC3=CCCCC3)cc21	1.96	3.79*	-95.7	-279.0	11.6	0.9	-121.7
O=C(N/C=C/c1ccccc1)Nc1ccc(Cl)cc1	0.948	3.95*	5.2	-295.1	7.7	0.9	-171.2
COc1cc(NC(=O)CSc2c3c(nc4ccccc24)CCC3)cc(OC)c1OC	0.997	1.02	0.3	-2.4	8.8	0.9	·
C=CCn1c(-c2ccc(OC)cc2)nc2ccccc21	0.991	0.927	1.0	7.3	13.3	0.9	·
O=C(CNS(=O)(=O)c1ccc([N+](=O)[O-])cc1)N/N=C/c1ccc(O)cc1O	1.85	0.597	-85.1	40.3*	·	·	42.3*
SMILES	hIAP act	mIAP activ	hIAP block	mIAP block	bIAP inhibitor	bIAP act	mIAP inh confirm
O=C(NCc1cccnc1)c1cc(Cl)ccc1[N+](=O)[O-]	1.04	1.03	-3.9	-2.7	3.9	1	·
CN(C(=O)CCl)C1CCCc2ccccc21 (stereo not drawn)	·	·	·	·	-1.5	1	·
O=C(N/N=C/c1ccc([N+](=O)[O-])o1)c1sc2ccccc2c1Cl	0.87	0.583	13.0	41.7*	·	·	53.7*
O=C(O)CC(CCc1ccccc1)OC1OC(CO)C(O)C(O)C1O (stereo not drawn)	0.999	0.238	0.1	76.2*	·	·	79.7*
COc1ccc(/C=N/NC(=O)C(=O)Nc2ccccn2)cc1OC	1.2	0.979	-19.9	2.1	-29.1	1.3	·
Cc1cccnc1Nc1nc(-c2ccc(O)c(O)c2)cs1	0.915	0.46	8.5	54.0*	44.4	0.6	67.8*
Oc1c(C=C2N=c3ccccc3=N2)sc(=S)n1-c1ccc(F)cc1	1.18	0.63	-18.0	37.0	0.6	1	38.5*
O=C(CCO)c1ccc(O)cc1	0.857	0.543	14.3	45.7*	9.0	0.9	47.2*
c1coc(C2Nc3cccc4cccc(c34)N2)c1	1.03	0.481	-2.8	51.9*	30.8	0.7	69.3*
Cc1cccc(NC(=O)NC2CCCc3ccccc32)c1 (stereo not drawn)	0.926	2.69*	7.4	-168.5	·	·	-235.7
CSc1ccc(CNC2CC2)cc1	1.02	0.995	-2.5	0.5	-1.4	1	·
O=C(Nc1nc2ccccc2s1)c1cnccn1	1.24	0.972	-24.0	2.8	-4.0	1	·
Nc1nc(-c2ccco2)cs1	0.847	0.686	15.3	31.4	29.6	0.7	·
COc1ccc(C(=O)OCC(=O)NC2CCCCCC2)cc1OC	1.27	0.418	-27.0	58.2*	·	·	70.7*
O=C(O)c1cccc(NC(=S)NC(=O)c2ccncc2)c1	1.03	0.968	-3.4	3.2	0.9	1	·

Screening results from PubChem BioAssay.
